697 NFkB inh = lowers PMA/ionomycin-induced NF-kB signal in 697 B cells. 697 B-cell NF-kB luciferase reporter, 16 h. inhibition, % at 4 µM. 0.33% of 330,000 active. AID 435022; in the data active means inhibition above about 35%
HSF1 inh = HSF1 inhibition; NIH3T3-HGL HSE-luciferase, MG132-induced, luminescence 8 h; hits give low values; activity change, negative = inhibition, % at 7.5 µM (by protocol); 0.77% of 300,000 active;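 active means more than half of replicate wells show activity change below -50%, luminescence cut by over half; inconclusive means some wells, but at most half, below -50%; inactive means no replicate well below -50%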;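 further: luciferase reports HSF-1 transcriptional activity via heat shock element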
T cruzi repl = T. cruzi replication inhibition; 1.4% of 300,000 active; inhibition, % (concentration not given with the values); T. cruzi beta-gal in NIH3T3, luminescence, 90 h;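 active means mean inhibition across valid replicates above about 55%, limit read from the data; inconclusive means mean below that limit but half or more replicates reach it; inactive means mean below it, under half of replicates reach it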;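 further: signal also drops with host cell toxicity which is not excluded here; higher percent means less beta-gal luminescence so fewer parasites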
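Read-out: Parasite load inhibition, % | Test system: Mouse NIH/3T3 fibroblasts infected with β-gal-expressing T. cruzi Tulahuen C4 | Amount: 5,000 cells/well | Medium: DMEM, 2% fetal bovine serum | Signal: GalScreen β-gal luminescence, detergent lysis, 60 min | Timing: 3 h attach, ≥90 h co-culture | Also added: Tulahuen C4 trypomastigotes, 5000/well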
GPR7 antag = blocks human GPR7 receptor signaling | P48145 | GPR7-expressing cells, fluorescence antagonist assay | inhibition, % at 4.4 µM | 1.1% of 290,000 active | AID 1861; in the data active means inhibition above about 16%, passing the limit was not always enough;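 further: cells stimulated with the agonist NPW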
Target sequence (P48145 whole entry, looked up): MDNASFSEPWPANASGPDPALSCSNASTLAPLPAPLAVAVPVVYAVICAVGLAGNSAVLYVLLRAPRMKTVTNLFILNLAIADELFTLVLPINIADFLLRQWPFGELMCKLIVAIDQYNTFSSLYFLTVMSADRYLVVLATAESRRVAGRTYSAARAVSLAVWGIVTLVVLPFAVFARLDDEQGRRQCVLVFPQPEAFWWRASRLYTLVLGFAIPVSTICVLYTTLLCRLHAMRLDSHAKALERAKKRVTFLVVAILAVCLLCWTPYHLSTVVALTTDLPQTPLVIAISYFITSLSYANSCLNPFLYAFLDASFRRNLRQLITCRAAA
Jurkat NFkB inh = inhibitors of the PMA/ionomycin-induced NF-kB reporter in Jurkat cells. PMA/ionomycin-induced NF-kB luciferase reporter, luminescence. inhibition, % at 4 µM. 0.53% of 330,000 active. AID 435003; in the data active means inhibition above about 50%
HSF-1 act = increases HSF-1 driven luciferase reporter signal; NIH3T3-HGL HSF-1 luciferase reporter, MG132, 8 h; 100% = twice DMSO control signal; activation, % at 9 µM; 1.7% of 300,000 active;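 active means mean replicate activation of at least 50% with a set share of replicates each reaching 50%; inconclusive means only one of those two conditions met; inactive means mean below 50% and too few replicates reaching it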
GPR7 antag cf = confirmation of human GPR7 antagonists; GPR7-expressing cells, calcium fluorescence antagonist mode; inhibition, % at 4.4 µM; shares compounds with GPR7 antag; AID 1952; 52% of 2,400 active; in the data active means inhibition above about 24%;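 further: stimulated with the GPR7 agonist NPW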
MCHR1 antag = antagonizes human MCHR1, a GPR7 antagonist counter-screen; shares compounds with GPR7 antag; MCHR1-expressing cells, fluorescence antagonist assay; inhibition, % at 4.4 µM; 62% of 2,400 active; AID 2148; in the data active means inhibition above about 22%
Each line names hits and unclear results; the compound was inactive in the other large screens (follow-up assays come after a bar, where shown). Shown are actives, neighbours in structure and some others; about 4.8% of the full set was active somewhere.

CCOc1ccc(Oc2cc(N)cc([N+](=O)[O-])c2)cc1	none
O=C(C1=C[C@@H](C2CC2)C[C@@H](OCCCCO)O1)N1CCN(Cc2ccc3c(c2)OCO3)CC1	none
CCOC(=O)CNS(=O)(=O)c1cc(-c2nnc(Nc3ccc4c(c3)OCO4)c3ccccc23)ccc1C	GPR7 antag 36 | GPR7 antag cf 47 | MCHR1 antag 78
CCOC(=O)COc1c(Cl)cc(C2NC(=S)NC(c3ccccc3)=C2C(C)=O)cc1OC (stereo not drawn)	GPR7 antag 24.3 | GPR7 antag cf 28.3 | MCHR1 antag inactive
CC(Oc1ccc(Cl)cc1)C(=O)Nc1ccc(S(=O)(=O)N2CCOCC2)cc1 (stereo not drawn)	GPR7 antag 55.6 | GPR7 antag cf 53.5 | MCHR1 antag 61.0
O=c1c2ccccc2nc(COc2ccccc2)n1/N=C/c1c[nH]c2ccccc12	none
C[C@@H](C(=O)NCCc1ccccc1)N1C(=O)N2CCc3c([nH]c4ccccc34)[C@@]2(C)C1=O	T cruzi repl 61, GPR7 antag 24 | GPR7 antag cf inactive | MCHR1 antag 27
Cc1nn(C(=O)C2CC2)c(C)c1Sc1ccc(Cl)cc1	none
CC(C)CNC(=O)COc1cccc(C(=O)NCc2ccccc2)c1	none
CCCN(Cc1cc2cc(OC)ccc2[nH]c1=O)C(=O)c1ccncc1	none
CN1CCN(CCOC2Cc3ccccc3Sc3ccc(Cl)cc32)CC1 (stereo not drawn)	GPR7 antag 23.4 | GPR7 antag cf 33.0 | MCHR1 antag 44.0
O=C(Cc1ccc(Cl)cc1)Nc1ccccc1N1CCN(C(=O)c2ccccc2)CC1	GPR7 antag 28.3 | GPR7 antag cf 36.2 | MCHR1 antag 50.9
CN(Cc1cccc(Cl)c1)C(=O)C1CCC(=O)N(C2CC2)C1 (stereo not drawn)	GPR7 antag 23 | GPR7 antag cf inactive | MCHR1 antag inactive
Clc1ccc(-c2nc3cc(CN4CCCCC4)ccc3o2)cc1	none (no result: 697 NFkB inh, Jurkat NFkB inh)
CCCCN(C(=O)c1cc2ccccc2o1)c1c(N)n(CCCC)c(=O)[nH]c1=O	none (no result: HSF1 inh, T cruzi repl, GPR7 antag, HSF-1 act)
CCOc1ccc(CCNC(=O)CCS(=O)(=O)c2ccc(OC)cc2)cc1OCC	none
Cc1ccc(S(=O)(=O)Nc2cccc(-n3cnnn3)c2)cc1C	none
CCOC(=O)c1[nH]cnc1C(=O)N1CCN(C(=O)OC(C)(C)C)CC1	none (no result: HSF1 inh, T cruzi repl, GPR7 antag, HSF-1 act)
Cc1ccc(NC(=S)NC(=O)Cc2ccccc2)c(O)c1	GPR7 antag 29 | GPR7 antag cf 42 | MCHR1 antag 29
C=CC[C@H](CC(=O)NCCO)C(=O)N[C@H](COC(=O)[C@@H](CC=C)Cc1ccc(F)cc1)c1ccccc1	none (no result: HSF1 inh, T cruzi repl, GPR7 antag, HSF-1 act)
COc1cccc(NC(=O)c2cnsn2)c1	GPR7 antag 25 | GPR7 antag cf inactive | MCHR1 antag inactive
COc1ccc(NS(=O)(=O)c2ccc(N3CCCCC3)c(N)c2)cc1	none (no result: HSF1 inh, T cruzi repl, GPR7 antag, HSF-1 act)
CC1=CC2=NC(=O)/C(=C/c3coc4ccc(Cl)cc4c3=O)C(=N)N2O1	GPR7 antag 21 | GPR7 antag cf 28 | MCHR1 antag 61
CCCCCCCCCC(=O)Nc1cccnc1	none (no result: HSF1 inh, HSF-1 act)
COc1cc(C(=O)OCC(=O)Nc2cc(C)on2)c([N+](=O)[O-])cc1OC	none
CCOc1ccc(C(=O)Nc2ccc(NC(=O)c3ccccc3)c(C)c2)cc1[N+](=O)[O-]	none
Cc1ccc(S(=O)(=O)CC2CSc3nc(N)cc(=O)n32)cc1 (stereo not drawn)	none
COc1ccc(OCc2n(CC(=O)OC3CC(C)CCC3C(C)C)c3ccccc3[n+]2C)cc1 (stereo not drawn)	GPR7 antag 71 | GPR7 antag cf 62 | MCHR1 antag 84
O=C(NCCCN1CCOCC1)c1ccc2c(c1)N(Cc1c(F)cccc1Cl)C(=O)c1ccccc1S2	GPR7 antag 25 | GPR7 antag cf 37 | MCHR1 antag inactive
CN(Cc1ccccc1Cl)C(=O)CNC(=O)C12CC3CC(CC(C3)C1)C2	none (no result: HSF1 inh, T cruzi repl, GPR7 antag, HSF-1 act)
CC1=CC(C)(C)Nc2ccc(C)cc21	T cruzi repl inconclusive
N#CC1(c2ccccc2)CCC(NCCc2ccccc2)CC1 (stereo not drawn)	GPR7 antag 40.2 | GPR7 antag cf inactive | MCHR1 antag inactive
O=C(CSc1nnc(Cc2cccs2)n1Cc1ccco1)Nc1ccc(Cl)cc1Cl	GPR7 antag 28.4 | GPR7 antag cf 31.2 | MCHR1 antag 34.5
CCOC(=O)c1c(NC(=O)C2COc3ccccc3O2)sc2c1CC(C)(C)NC2(C)C (stereo not drawn)	GPR7 antag 23, HSF-1 act inconclusive | GPR7 antag cf 32 | MCHR1 antag 38
Nc1cnn(C2CCCO2)c(=O)n1 (stereo not drawn)	GPR7 antag 24 | GPR7 antag cf inactive | MCHR1 antag inactive
COc1ccc(C2c3ccc4ccccc4c3Oc3ncn(Cc4ccco4)c(=N)c32)cc1OC (stereo not drawn)	none
O=C(NC1CCCCC1)c1ccc(S(=O)(=O)NCc2ccco2)cc1	GPR7 antag 34 | GPR7 antag cf inactive | MCHR1 antag 25
CC(C)Oc1ccc(C(=O)O)c(C(=O)O)c1	none
Cc1ccc(O)c(NC(=O)CCCC(=O)O)c1	none
Cc1nc(-c2ccc(S(=O)(=O)N3CCOCC3)cc2)cs1	GPR7 antag 27.2 | GPR7 antag cf inactive | MCHR1 antag inactive
CCn1c(CNc2ccc(Cl)cc2)nnc1SCc1ccc(Cl)cc1	GPR7 antag 34 | GPR7 antag cf 41 | MCHR1 antag 45
O=c1c2ccccc2nc(COc2ccccc2)n1/N=C/c1cn[nH]c1-c1ccccc1	none
CSc1ccccc1NC(=O)CN(c1cccc(C)c1)S(C)(=O)=O	none
COC(=O)c1ccc(-n2nnnc2SCc2ccccc2OC)cc1	GPR7 antag 38.3 | GPR7 antag cf 36.7 | MCHR1 antag 60.9
CCN1c2ccccc2N(C)C1(C)c1ccccc1 (stereo not drawn)	none (no result: 697 NFkB inh, HSF1 inh, T cruzi repl, Jurkat NFkB inh, HSF-1 act)
O=C(N/N=C/c1ccccc1)NC1CCCCC1	none

Source: PubChem (several laboratories)
